Screening results deposited in PubChem by The Scripps Research Institute Molecular Screening Center.
IMP-1 inh – inhibitors of Pseudomonas aeruginosa IMP-1 metallo-beta-lactamase | inhibition, % at 5.6 µM | 290,000 compounds, 0.45% hits | purified IMP-1, nitrocefin hydrolysis, epi-absorbance fluorescence;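 active means inhibition above the mean plus 3 SD of all compounds in the same screening run, cut at about 4.5% in these data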;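 further: 0% = IMP-1 with DMSO and 100% = DMSO wells lacking enzyme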
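Material – recombinant IMP-1 enzyme, purified · Amount – IMP-1 0.2 nM before substrate addition · Medium – HEPES buffer pH 7.1 with ZnSO4 and Brij 35 · Timing – 25 °C, 15 min preincubation, 25 min reaction · Measured by – plate fluorescence quenching by hydrolysis product, ex 480/em 530 nm · Read-out – percent enzyme inhibition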
sPLA2-III inh – Blocks human group III sPLA2 activity; QFRET BODIPY PC-A2 liposome hydrolysis, fluorescence; inhibition, % at 12.2 µM; Q9NZ20; 370,000 compounds, 0.56% hits;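 active means inhibition above mean plus 3 SD of compounds lying within the high and low control bounds, cut at about 19% in these data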;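 further: 0% = median of test compound wells and 100% = no enzyme DMSO wells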
Target sequence (Q9NZ20 whole entry, looked up): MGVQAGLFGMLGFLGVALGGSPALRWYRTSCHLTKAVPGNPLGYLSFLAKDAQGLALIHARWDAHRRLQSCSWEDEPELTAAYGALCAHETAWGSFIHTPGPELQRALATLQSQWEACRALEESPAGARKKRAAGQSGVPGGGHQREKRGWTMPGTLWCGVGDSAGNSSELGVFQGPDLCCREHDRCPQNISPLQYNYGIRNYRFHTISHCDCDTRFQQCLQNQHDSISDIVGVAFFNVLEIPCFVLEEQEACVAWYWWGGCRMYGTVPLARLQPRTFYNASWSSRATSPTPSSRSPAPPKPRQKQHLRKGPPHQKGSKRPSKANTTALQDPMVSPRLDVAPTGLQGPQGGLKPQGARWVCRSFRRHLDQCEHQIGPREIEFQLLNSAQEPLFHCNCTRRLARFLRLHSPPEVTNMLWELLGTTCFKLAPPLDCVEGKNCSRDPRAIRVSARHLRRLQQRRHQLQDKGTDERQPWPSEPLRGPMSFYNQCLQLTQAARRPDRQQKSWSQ
M18AAP inhibitor – blocks P. falciparum M18 aspartyl aminopeptidase; recombinant PfM18AAP, H-Glu-NHMec fluorogenic cleavage; AID 1822; 290,000 compounds, 1.2% hits; inhibition, % at 7.35 µM;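 active means inhibition above the campaign mean inhibition over all tested compounds plus 3 SD, cut at about 28% in these data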;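 further: 0% = plate median of test compound wells and 100% = 2 mM ZnCl2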
VIM-2 inh – blocks Pseudomonas aeruginosa VIM-2 metallo-beta-lactamase | purified VIM-2, nitrocefin hydrolysis, epi-absorbance fluorescence | AID 1527 | inhibition, % at 5.6 µM | 290,000 compounds, 0.89% hits;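 active means inhibition above the mean of all tested compounds plus 3 SD, cutoff set per screening run, cut at about 7.5% in these data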;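 further: red hydrolysis product quenches plate fluorescence so inhibitors raise well fluorescence; 0% = enzyme with DMSO and 100% = DMSO without enzyme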
sPLA2 confirm – human GIII-sPLA2 inhibition, confirmation; 2,000 compounds, 34% hits; shares compounds with sPLA2-III inh; inhibition, % at 12.2 µM; recombinant hGIII-sPLA2, BODIPY PC-A2 QFRET fluorescence;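 active means mean inhibition across triplicates above the hit cutoff set in the earlier primary screen, cut at about 19% in these data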;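 further: 0% = enzyme with DMSO and 100% = DMSO wells lacking enzyme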
535nm interf – optically interferes with 535nm fluorescence in sPLA2 counter-screen. 2,000 compounds, 8.5% hits. BODIPY FL product fluorescence interference, QFRET. inhibition, % at 12.2 µM. shares compounds with sPLA2-III inh;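 active means average inhibition above the solvent-only control mean plus 3 SD, cut at about 6% in these data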;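 further: 0% = DMSO with substrate plus product and 100% = DMSO with substrate alone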
BODIPY interf DR – counter-screen for HGIII-sPLA2 inhibitors: 535nm fluorescence interference, dose response; BODIPY FL product fluorescence interference, cell-free; shares compounds with sPLA2-III inh; IC50, µM; 240 tested, under 10 active;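 active means IC50 at or below 10 µM; inactive means IC50 above 10 µM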
The depositor's hits bear a star; · = no result shown; ! = not confirmed by another sample. In the library only some 2.4% were active in any assay of this set; here they are far more common.

SMILES	IMP-1 inh	sPLA2-III inh	M18AAP inhibitor	VIM-2 inh	sPLA2 confirm	535nm interf	others
CCn1c(C2CCN(S(=O)(=O)c3ccc(OC)cc3)CC2)n[nH]c1=S	-4	21*	13	-3	16	-1
O=C(CCc1nc2ccccc2c(=O)[nH]1)N1CCN(c2ccccc2Cl)CC1	·	7	·	·	·	·
CN(Cc1ccccc1N1CCCC1)C(=O)c1cc2cc(Cl)ccc2o1	·	3	·	·	·	·
FC(F)(F)c1cc(-c2ccccc2)nc(N2CCCCCC2)n1	-2	20*	-10	-1	5	-5
CN(C(=O)Nc1ccc(Cl)c(Cl)c1)c1ccccc1C(=O)O	-4	21*	2	-4	5	-4
CCCC[C@@H](CNC)NC[C@H](NCCCCC1CCCCC1)C(C)C	1	29*	1	-2	-5	-28
CN(C)/C=C(\C#N)C(=O)N/N=C/c1ccc(F)cc1	-3	9	0	-2	·	·
O=C(CCSCCc1ccccn1)Nc1cc(F)ccc1F	-2	19*	-1	-4	1	-7
CN(CCC#N)C(=O)COC(=O)/C=C/c1cccs1	-1	20*	2	-3	-3	-5
O=C(NCc1n[nH]c(=S)n1-c1ccc(Br)cc1)c1ccc(S(=O)(=O)N2CCCC2)cc1	-5	11	23	-4	·	·
C(=C\N1CCCCCC1)/c1nnnn1-c1ccc(-c2ccccc2)cc1	-2	20*	-4	0	5	-4
O=C(O)c1cccc(-n2sc3ccccc3c2=O)c1	·	8	·	·	·	·
S=C(Nc1ccccc1)Nc1nccs1	-3	27*	11	-3	30*	1	BODIPY interf DR=>122
COc1ccc(C(C)(C)C)cc1NC(=O)OC[C@@H]1CSCCS(=O)(=O)N1	·	0	·	·	·	·
O=C(NCc1cccc2ccccc12)C1CCCN(c2nc3ccccc3o2)C1 (centres undefined)	·	-14	·	·	·	·
COc1ccc2c(c1O)-c1ccccc1CCN(C)C2	-2	-1	3	-3	·	·
C=CCN=C1NC(c2ccc(F)cc2)C(C(=O)OC)=C(C)N1C (centres undefined)	·	23*	·	·	6	-10
CS(=O)(=O)N1CCCC(C(=O)NCc2cccs2)C1 (centres undefined)	-3	20*	-1	-4	-3	-1
Cc1ccccc1CS(=O)(=O)Cc1ccc(C(=O)Nc2cccc(C)c2C)o1	·	-11	·	·	·	·
CCCCCCCCN1C(=O)[C@@H](CC(=O)NCC23CC4CC(CC(C4)C2)C3)C[C@@]2(C(=O)OC)C1=C[C@H](C1CCCC1)O[C@@H]2C	·	10	·	·	·	·
CC1(C)CC(=O)C=C(C#CC2(O)CCCCC2)C1	·	-1	·	·	·	·
Oc1c(N=Nc2ccccn2)ccc2ccccc12	-6	22*	9	-4	54*	13*
Cc1ccc(CNC(=O)C2CCCN(c3nc4ccccc4o3)C2)cc1 (centres undefined)	-1	19*	-1	0	4	-6
CCc1cc(=O)oc2c(C)c(OCC(=O)NCCCN3CCCC3=O)ccc12	-2	1	0	5	·	·
CCCNC(=O)c1ccc(-c2nn(C)c(=O)c3ccccc23)cc1	-2	-2	-2	3	·	·
SMILES	IMP-1 inh	sPLA2-III inh	M18AAP inhibitor	VIM-2 inh	sPLA2 confirm	535nm interf	others
CCOCCCn1c(-c2ccc(Cl)cc2)n[nH]c1=S	-2	22*	8	6	19	2
Cc1cc(-c2nnc(SCC(=O)Nc3ccc(F)cc3F)n2N)n[nH]1	-2	3	2	-2	·	·
Cc1cc(C)[n+]2n1C(=O)C(c1ccccc1)=C2[O-]	-2	21*!	-2	0	5	0
Cc1ccc(C(=O)NC(=S)NNC(=O)c2ccccc2O)cc1	-4	32*	16	0	37*	-1	BODIPY interf DR=>122
Oc1ccc(CNc2cccnc2)c2cccnc12	·	3	·	·	·	·
O=C(O)c1ccccc1C(=O)Nc1ccc(Nc2ccc([N+](=O)[O-])cc2[N+](=O)[O-])cc1	-2	22*	-5	-3	18	-2
CC(=O)NC(=S)NNC(=O)COc1ccc([N+](=O)[O-])cc1	-4	3	8	-2	·	·
CCCCCOc1ccc(CSC(=N)N)cc1[N+](=O)[O-]	-2	45*	-10	0	30*	-18	BODIPY interf DR=>122
COc1ccc(NC(=O)c2ccc(NC(=O)C(C)C)cc2)c([N+](=O)[O-])c1	-5	20*	5	0	-4	-5
COc1cccc(NC(=O)CN2C(=O)NC(C)(c3ccc(C)cc3)C2=O)c1 (centres undefined)	-3	-3	-5	-6	·	·
COc1ccc2c(c1C(=O)/C=C/c1ccccc1)OC(C)(C)C=C2	·	4	·	·	·	·
Nc1cc(OC(=O)c2cccs2)nn1S(=O)(=O)c1ccccc1	-2	-8	-14	-2	·	·
COc1ccc(C(=O)NC(=S)NNC(=O)c2cccc(C)c2)cc1	·	27*	·	·	38*	-7	BODIPY interf DR=>122
COCCn1c(=NC(=O)c2ccc(S(=O)(=O)N3CCCc4ccccc43)cc2)sc2cc(S(C)(=O)=O)ccc21	-3	20*	-1	0	-8	-1
CC1(NC(=S)N(CCO)CCO)CCS(=O)(=O)C1 (centres undefined)	-1	2	1	1	·	·
O=C(Nc1ccc(-c2noc(-c3ccccc3F)n2)cc1)c1cccs1	-3	21*	-4	-1	-6	-3
COc1ccc(-n2c(SCC(=O)NNC(=S)Nc3ccccc3)nc3ccccc3c2=O)cc1	·	36*	·	·	39*	4	BODIPY interf DR=>122
S=c1[nH]nc(Cc2ccccc2)n1-c1ccc(Cl)cc1	-1	20*	24	-2	21*	2
Cc1ccc(S(=O)(=O)N2CCN(Cc3cc(=O)n4ccccc4n3)CC2)c(C)c1	·	9	·	·	·	·
S=c1[nH]nc(-c2ccncc2)n1Cc1ccco1	-4	10	9	-1	·	·
CCCn1c(=O)c2ccccc2n2c(SCC(=O)c3ccccc3)nnc12	-6	-10	5	-4	·	·
O=C(N[C@H](Cc1ccccc1)C(=O)NCc1ccccn1)[C@H]1O[C@@H](n2ccc(=O)[nH]c2=O)[C@H](O)[C@@H]1O	·	4	·	·	·	·
Cc1onc(-c2ccccc2)c1C(=O)NN=Cc1cc(Cl)cc(Cl)c1O	·	22*	·	·	17	11*
COc1ccc(S(=O)(=O)N(C)C[C@H]2Oc3ncc(-c4ccncc4)cc3C(=O)N([C@@H](C)CO)C[C@@H]2C)cc1	·	-7	·	·	·	·
COc1ccc(NC(=S)NC(NC(=O)c2ccccc2Cl)C(Cl)(Cl)Cl)c([N+](=O)[O-])c1 (centres undefined)	-5	28*	5	-2	35*	7.2*
CCN(CC)CCN1CCn2c3c(c4cc(C)ccc42)CCCC31 (centres undefined)	-3	23*	5	-2	10	-20
CCOc1ccc(/C=C2\NC(=S)NC2=O)cc1	-3	24*	2	-5	23*	-4
